This is a sample that favours compounds with a hit; in the whole collection about 2.4% have one here.
PAD4 inh = PAD4 (human) enzyme inhibition; Q9UM07; recombinant PAD4, RCA probe fluorescence polarization; inhibition, % at 6.36 µM; 330,000 compounds, 0.41% hits; AID 485272;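 active = percent inhibition above a cutoff equal to the mean of all tested compounds plus 3 SD, cut at about 15% in these data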;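 note: 0% = PAD4 with RCA probe and DMSO and 100% = probe without PAD4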
Apaf-1 inh = blocks human Apaf-1 apoptosome activity. O14727. reconstituted apoptosome caspase-3 activity, DEVD-Rh110 fluorescence. inhibition, % at 20 µM. 330,000 compounds, 0.71% hits; active = inhibition of at least 40% at 20 µM;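 note: plate controls were DMSO wells for no effect and DEVD-CHO caspase inhibitor wells for full effect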
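System: Apoptosome proteins | Medium: Hepes pH 7.5 with detergent and BSA | Also added: Cytochrome c trigger plus (Z-DEVD)2-Rh110 caspase-3 substrate | Incubation: 30 min compound preincubation, 50 min activation, room temperature | Detection: Rhodamine 110 fluorescence at Ex 480/Em 540 nm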
TDP2 inh = blocks human TDP2 phosphodiesterase activity | inhibition, % at 12.8 µM | O95551 | AID 720702 | 370,000 compounds, 0.34% hits | recombinant TDP2, T5PNP hydrolysis, p-nitrophenol absorbance 415 nm;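 active = inhibition above the mean of all tested compounds plus 3 SD, set per campaign, cut at about 25% in these data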;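 note: 0% = DMSO with enzyme and 100% = buffer with substrate but no TDP2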
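System – recombinant human TDP2 · Amount – 120 nM TDP2 per well · Buffer or medium – Mg2+-containing Tris-HCl buffer, pH 7.5 · Reagent – T5PNP substrate, 5 mM · Dosing – 12.8 µM single point, 1% DMSO · Incubation – 2 h at 37 °C · Measured by – epi absorbance · Read-out basis – percent inhibition · Benchmarks – high control without enzyme, low control DMSO plus TDP2 · Repeats – singlicate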
SIAE inh = human SIAE inhibition, primary screen; Q9HAT2; SIAE FP-Rh probe binding, fluorescence polarization; inhibition, % at 9.66 µM; 370,000 compounds, 0.69% hits; AID 1053197;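 active = inhibition above a cutoff: mean of compounds within the control limits plus 3 SD of those, cut at about 17% in these data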;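 note: 0% = plate median of compound wells and 100% = probe without SIAE protein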
Target sequence (Q9HAT2 whole entry, looked up): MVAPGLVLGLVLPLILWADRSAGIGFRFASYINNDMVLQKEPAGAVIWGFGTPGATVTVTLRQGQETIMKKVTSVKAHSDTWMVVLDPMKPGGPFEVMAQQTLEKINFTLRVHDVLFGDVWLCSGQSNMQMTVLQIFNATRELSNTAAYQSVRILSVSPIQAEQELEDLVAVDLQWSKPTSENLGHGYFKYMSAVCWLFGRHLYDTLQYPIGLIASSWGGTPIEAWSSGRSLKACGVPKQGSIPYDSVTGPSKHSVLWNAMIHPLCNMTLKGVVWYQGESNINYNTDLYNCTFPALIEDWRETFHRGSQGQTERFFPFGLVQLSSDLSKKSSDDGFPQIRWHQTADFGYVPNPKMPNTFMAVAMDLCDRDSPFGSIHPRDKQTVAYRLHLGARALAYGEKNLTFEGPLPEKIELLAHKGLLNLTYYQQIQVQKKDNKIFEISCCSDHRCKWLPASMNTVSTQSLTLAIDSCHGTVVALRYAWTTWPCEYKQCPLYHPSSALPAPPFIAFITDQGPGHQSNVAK
GSTO1 counter = counter-screen for RBBP9 inhibitors: inhibitors of human GSTO1. inhibition, % at 5.96 µM. 300,000 compounds, 1.1% hits. P78417. recombinant GSTO1, activity-based probe fluorescence polarization. AID 1974;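 active = inhibition above the campaign mean inhibition plus 3 SD, cut at about 35% in these data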;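 note: 0% = GSTO1-1 with DMSO and 100% = wells lacking GSTO1-1 enzyme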
TCR-CD3 inh = blocks the human TCR-CD3 interaction; TAMRA-labeled TCR probe fluorescence, biochemical; inhibition, % at 9.4 µM; 360,000 compounds, 0.37% hits; AID 651800; in the data active = inhibition above about 19%;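 note: recombinant mutant TCR 2C K166C tagged with TAMRA read by polarization; 0% = receptor in buffer alone and 100% = receptor with positive control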
SIAE confirm = human SIAE inhibition, confirmation. SIAE FP-Rh activity-based probe, fluorescence polarization. AID 1117263. inhibition, % at 9.66 µM. shares compounds with SIAE inh. 2,300 compounds, 13% hits;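 active = mean inhibition of the replicates above the hit cutoff set in the primary screen, cut at about 17% in these data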;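 note: 0% = SIAE with DMSO and probe and 100% = probe without SIAE; inhibitors lower polarization as more probe stays unbound to SIAE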
* = called active by the depositor; / = not tested or not shown.

SMILES	PAD4 inh	Apaf-1 inh	TDP2 inh	SIAE inh	GSTO1 counter	TCR-CD3 inh	SIAE confirm
Cc1c(CC(=O)O)c(=O)oc2cc(OCc3nn[nH]n3)ccc12	-3.0	-8.7	1.5	18.0*	4.0	7.5	2.6
Clc1ccc(C2CC(c3cccs3)n3ncnc3N2)cc1 (stereo not given)	0.2	-4.8	8.5	-6.1	-5.7	-1.6	/
CN1CCN(c2ccc(CNC(=O)c3ccc(-c4ccc(F)c(F)c4)c4ccoc34)cc2)CC1	/	/	-6.3	19.1*	/	10.0	6.8
C=CCn1c(SCC(=O)c2ccc(O)c(O)c2)nnc1-c1cccc(C)c1	0.4	-1.8	-6.4	18.7*	/	13.8	5.1
O=Cc1cc2ccccc2nc1SCc1ccc(Cl)cc1	-3.6	15.0	2.9	27.2*	-11.6	-5.0	-4.0
C=CC[C@@H](Cc1ccc(F)cc1)C(=O)OC[C@@H]1CCCN1C(=O)[C@@H](CC=C)CC(=O)N[C@H](CO)Cc1ccccc1	0.3	28.5	-3.1	5.2	/	4.8	/
O=C1N=c2ccccc2=C1c1sc(=S)n(NC(=O)c2cccc(O)c2)c1O	/	/	3.5	29.0*	/	1.8	32.6*
O=C(Nc1cccc(-c2ccc(N3CCCCC3)nn2)c1)C(F)(F)F	-1.8	-2.6	-12.0	4.2	-1.0	-0.3	/
O=C(N/N=C/c1cc(Br)c(O)c(Br)c1)c1cc2c(ccc3ccccc32)o1	/	29.9	-3.5	57.4*	/	14.7	25.6*
Cc1ccc(C)c(OCC(=O)N(Cc2nnc(-c3ccccc3Cl)o2)C2CC2)c1	1.6	14.9	-1.7	12.4	-0.4	-6.2	/
COc1cc(SSc2cc(OC)cc([N+](=O)[O-])c2N)c(N)c([N+](=O)[O-])c1	2.1	22.0	-10.6	25.0*	10.7	-7.7	2.5
COc1cc(CN2CCN(Cc3ccco3)CC2)cc(OC)c1	-4.1	-3.6	22.6	0.0	4.4	0.9	/
CN(c1ccccc1)S(=O)(=O)c1cccc(NC(=O)CSc2ncn[nH]2)c1	2.4	13.9	-0.2	18.0*	-0.5	-4.2	-0.1
Cc1occc1C(=O)NNC(=S)Nc1cccc([N+](=O)[O-])c1	1.9	11.4	3.7	21.8*	-13.3	3.8	3.1
Cc1cc(C)cc(NC(=O)c2sc3nc4n(c(=O)c3c2C)CCC4)c1	-4.4	1.9	4.4	-6.3	2.5	5.8	/
Oc1ccc(C(=S)N2CCCCCC2)cc1	2.2	9.2	-7.6	22.9*	0.8	6.9	0.2
O=C(NCc1cccs1)C(Cc1ccccc1)n1cccc1 (stereo not given)	-3.8	7.0	-3.2	-5.7	16.4	-4.8	/
O=C(O)C(C/C(=N/O)c1ccc(Br)cc1)P(=O)(c1ccccc1)c1ccccc1 (stereo not given)	3.1	-2.8	-12.0	-0.3	-0.4	-2.8	/
Clc1ccc(N2CCCCCC2)nn1	-2.1	9.9	3.3	18.5*	3.2	-2.0	-7.1
Cc1cc(C)c(NC(=O)CSc2nc3ncc(Br)cc3[nH]2)c(C)c1	1.1	-4.5	18.1	-10.1	4.8	-12.3	/
CC1(OC(=O)C2CCCC2)C(=O)C=C2C=C(c3ccsc3)N(C3CCCC3)C=C2C1=O (stereo not given)	-5.3	25.2	6.8	-1.3	17.1	8.1	/
COc1cc(CNc2ccc3[nH]c(=O)[nH]c3c2)ccc1OCc1ccc(F)cc1	-2.0	8.9	21.5	21.7*	-2.7	-3.0	-1.2
Cc1[nH]c2ccc(F)cc2c1CCN1C(=O)OC(C)(C)C1(C)O (stereo not given)	2.4	-7.4	0.0	26.4*	-9.1	-7.3	2.6
O=C(N/N=C/c1cc(Cl)c(O)c(Cl)c1)c1cc2c(ccc3ccccc32)o1	-2.4	14.2	12.6	55.3*	37.2*	12.2	40.9*
Cc1cc(C)c(-c2cc(NC(=O)COC(=O)c3ccc(C#N)cc3)n(-c3ccccc3)n2)cc1C	2.1	5.3	-2.2	-38.5	-4.3	5.1	/
CSc1ccccc1NC(=O)C1(C)CCN1C(=O)Cc1ccccc1Cl (stereo not given)	/	/	3.8	1.3	/	-3.5	/
O=C(N/N=C/c1c(O)ccc2ccccc12)Nc1ccccc1	0.1	-6.5	-18.2	51.6*	15.4	4.1	48.5*
Cc1ccccc1N1CC(=O)N(c2ccccc2C)CC1=O	4.2	-3.9	-6.9	1.4	6.8	5.2	/

Screening data from PubChem BioAssay.
